From ChEMBL document CHEMBL1157327, “Antimicrobial dialkylresorcinols from Pseudomonas sp. Ki19” (2006)
Values after ≈ are worked out from the molar mass of the structure shown.

What was measured:
Format in all cases: functional
[1] = system: Candida albicans; test: Antifungal activity against Candida albicans assessed as total inhibition of cell growth/spore germination after 24 hrs
Summary of the method: (§1)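 Microtiter-plate cell growth inhibition, compounds tested up to 100 µg/mL, incubated at 37 °C for 24 h. Total inhibition was taken as full inhibition of growth. Tests run in triplicate and repeated once.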

[2] = system: Aspergillus fumigatus; test: Antifungal activity against Aspergillus fumigatus assessed as total inhibition of cell growth/spore germination after 96 hrs
Summary of the method: (§2)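 Spore germination/growth inhibition was read in microtiter plates with compounds up to 100 µg/mL. Plates were incubated in darkness at 27-28 °C: D. sorokiniana 48 h, F. culmorum 72 h, A. fumigatus 96 h. Visual scores ran from 3 (full inhibition, like sterile medium) through 1 (detectable) to 0 (like untreated spore suspension). Triplicates, repeated once.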

[3] = system: Drechslera; test: Antifungal activity against Drechslera sorokiniana assessed as total inhibition of cell growth/spore germination after 48 hrs; summary of the method: as §2
[4] = system: Fusarium culmorum; test: Antifungal activity against Fusarium culmorum assessed as total inhibition of cell growth/spore germination after 72 hrs; summary of the method: as §2
[5] = system: Staphylococcus aureus; test: Antibacterial activity against Staphylococcus aureus assessed as total inhibition of cell growth/spore germination after 24 hrs; summary of the method: as §1
[6] = system: Candida albicans; test: Antifungal activity against Candida albicans assessed as detectable inhibition of growth after 24 hrs; summary of the method: as §1
[7] = system: Aspergillus fumigatus; test: Antifungal activity against Aspergillus fumigatus assessed as detectable inhibition of growth after 96 hrs; summary of the method: as §2
[8] = system: Drechslera; test: Antifungal activity against Drechslera sorokiniana assessed as detectable inhibition of growth after 48 hrs; summary of the method: as §2
[9] = system: Fusarium culmorum; test: Antifungal activity against Fusarium culmorum assessed as detectable inhibition of growth after 72 hrs; summary of the method: as §2
[10] = system: Staphylococcus aureus; test: Antibacterial activity against Staphylococcus aureus assessed as detectable inhibition of growth after 24 hrs; summary of the method: as §1
[11] = system: Pseudomonas savastanoi pv. savastanoi; test: Antibacterial activity against Pseudomonas savastanoi pv. savastanoi CCM 3580 assessed as detectable inhibition of growth after 24 hrs; conditions: CCM 3580, 24 h
Summary of the method: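 Microtiter-plate bioassay of cell growth inhibition; compounds tested up to 100 µg/mL; plates incubated in darkness at 27-28 °C for 24 h; growth scored visually on a 0-3 scale (3 full inhibition like sterile-medium control, 1 detectable inhibition, 0 like untreated cell suspension); value is lowest concentration giving detectable inhibition; triplicate, repeated once.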

SMILES: C[C@@H]1[C@H](O)[C@@H](C)/C=C/C=C/C=C/C=C/C=C/C=C/C=C/[C@H](O[C@@H]2O[C@H](C)[C@@H](O)[C@H](N)[C@@H]2O)C[C@@H]2O[C@](O)(C[C@@H](O)C[C@@H](O)[C@H](O)CC[C@@H](O)C[C@@H](O)CC(=O)O[C@H]1C)C[C@H](O)[C@H]2C(=O)O [AMPHOTERICIN B]
- MIC [1]: 40 µg/mL (≈ 43.3 µM)
- MIC [2]: 40 µg/mL (≈ 43.3 µM)
- MIC [3]: 4 µg/mL (≈ 4.33 µM)
- MIC [4]: 40 µg/mL (≈ 43.3 µM)

SMILES: CCCCc1c(O)cc(CCC)cc1O
- MIC [5]: 5 µg/mL (≈ 24 µM)
- MIC [6]: 50 µg/mL (≈ 240 µM)
- MIC [7]: 50 µg/mL (≈ 240 µM)
- MIC [8]: 50 µg/mL (≈ 240 µM)
- MIC [4]: 50 µg/mL (≈ 240 µM)

SMILES: C=CCOC(Cn1ccnc1)c1ccc(Cl)cc1Cl (stereo not drawn) [ENILCONAZOLE]
- MIC [2]: 5 µg/mL (≈ 16.8 µM)
- MIC [3]: 0.1 µg/mL (≈ 0.336 µM)
- MIC [4]: 5 µg/mL (≈ 16.8 µM)

SMILES: CCCCCCc1c(O)cc(C)cc1O
- MIC [5]: 2 µg/mL (≈ 9.6 µM)
- MIC [6]: 50 µg/mL (≈ 240 µM)
- MIC [7]: 10 µg/mL (≈ 48 µM)
- MIC [2]: 50 µg/mL (≈ 240 µM)
- MIC [9]: 10 µg/mL (≈ 48 µM)
- MIC [10]: 1 µg/mL (≈ 4.8 µM)
- MIC [3]: 50 µg/mL (≈ 240 µM)
- MIC [4]: 50 µg/mL (≈ 240 µM)

SMILES: CCCCCCC1=C(O)C(=O)C(CCCCC)=CC1=O
- MIC [5]: 100 µg/mL (≈ 359 µM)
- MIC [1]: 100 µg/mL (≈ 359 µM)

SMILES: CCCCCCc1c(O)cc(CCC)cc1O
- MIC [5]: 3 µg/mL (≈ 12.7 µM)
- MIC [1]: 50 µg/mL (≈ 212 µM)
- MIC [7]: 10 µg/mL (≈ 42.3 µM)
- MIC [2]: 50 µg/mL (≈ 212 µM)
- MIC [9]: 10 µg/mL (≈ 42.3 µM)
- MIC [8]: 50 µg/mL (≈ 212 µM)
- MIC [10]: 2 µg/mL (≈ 8.46 µM)
- MIC [4]: 50 µg/mL (≈ 212 µM)

SMILES: CN[C@@H]1[C@H](O[C@H]2[C@H](O[C@H]3[C@H](O)[C@@H](O)[C@H](N=C(N)N)[C@@H](O)[C@@H]3N=C(N)N)O[C@@H](C)[C@]2(O)C=O)O[C@@H](CO)[C@H](O)[C@H]1O [STREPTOMYCIN]
- MIC [5]: 10 µg/mL (≈ 17.2 µM)

SMILES: CCCCCCc1c(O)cc(CCCCC)cc1O [RESORSTATIN]
- MIC [5]: 7 µg/mL (≈ 26.5 µM)
- MIC [6]: 50 µg/mL (≈ 189 µM)
- MIC [7]: 50 µg/mL (≈ 189 µM)
- MIC [8]: 50 µg/mL (≈ 189 µM)
- MIC [10]: 6 µg/mL (≈ 22.7 µM)
- MIC [11]: 50 µg/mL (≈ 189 µM)
- MIC [4]: 50 µg/mL (≈ 189 µM)
